Usually inhibition stands for the drop in the measured response relative to a control, in per cent.

Hit rate of the full screen: of about 300,000 compounds, about 4,400 (1.5%) were called active. This excerpt belongs to a sample that is enriched for actives. Unmarked numbers belong to inactive results.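 How the source made its calls: active means mean inhibition across valid replicates above about 55% (limit read from the data); inconclusive means mean below that limit but half or more replicates reach it; inactive means mean below it, under half of replicates reach it.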

This assay in a line: Trypanosoma cruzi replication blockers in host cells – luminescence, NIH3T3 host cells, primary screen (AID 1885).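 Further: signal also drops with host cell toxicity which is not excluded here; 0% = plate median of DMSO wells and 100% = zero luminescence signal; higher percent means less beta-gal luminescence so fewer parasites.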 The conditions noted are these: T. cruzi beta-gal in NIH3T3, luminescence, 90 h; hits give high values; concentration not given here. In short, it runs like this:
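System: mouse NIH/3T3 fibroblasts infected with β-gal-expressing T. cruzi Tulahuen C4 / Input: NIH/3T3 cells, 5,000 per well / Buffer or medium: Low-serum DMEM with 2% FBS / Probe or stimulus: 5000 reporter trypomastigotes per well / Schedule: ≥90 h infection period, 3 h prior cell attachment / Measured by: GalScreen luminescence, 60 min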
On to `O=C(Nc1cc(-c2nc3ncccc3o2)ccc1Cl)c1ccco1`, for which the inhibition is -11%.
As for `CN(CC(=O)Nc1cccc(F)c1)C(=O)C1CC(=O)N(CCc2ccccc2)C1` (configuration not stated), the inhibition was -2.73%.
On to `Cc1oc(C)c(C(=O)NCCCC(=O)O)c1C(=O)NCCCC(=O)O`, for which the inhibition is -21.2%.
Consider `COCCn1nnnc1C(c1cc2ccc(OC)cc2[nH]c1=O)N1CCc2ccccc2C1` (configuration not stated), for which the inhibition was -9.17%.
The result for `C=CS(=O)c1sc(Cl)c(N2CCOCC2)c1[N+](=O)[O-]` (configuration not stated) reads 69.9% (active); that for `COc1ccc(CCNC(=O)c2cc3sccc3n2C)cc1OC`, -11.3%; that for `O=C(NCC(c1ccco1)N1CCc2ccccc2C1)c1ccccc1Cl` (configuration not stated), -5.54%.
`CC1CN(S(=O)(=O)c2ccc(C(=O)NN3CCN(C)CC3)cc2)CC(C)O1` (configuration not stated): the inhibition is 6.61%.
Turning to `CCOc1cc(NC(=O)Nc2ccccc2)c(OCC)cc1NC(=O)CC`, the inhibition was -28.4%.
Consider `CCN(CC(=O)NCc1cccs1)S(=O)(=O)c1ccc(NC(C)=O)cc1`, for which the inhibition is -2.26%.
For `Cc1cccc(-n2ncc(Cl)c(Cl)c2=O)c1`, the inhibition was 65.8% (active).
The result for `CN(N)c1nc(N2CCCC2)nc(N2CCCC2)n1` reads -9.95%; that for `Cc1ccc(-c2cc(=O)[nH]c(NCc3ccccc3)n2)cc1`, -16.4%.
For `COc1ccc2sc(N(CCCN(C)C)C(=O)c3ccc(S(=O)(=O)N(C)C4CCCCC4)cc3)nc2c1`, the inhibition was 61% (active).
On to `CNC(=O)c1ccc(NC(=O)c2cccc(C(F)(F)F)c2)cc1`, for which the inhibition is -8.58%.
With `CN1CCc2ccccc2C1Cc1ccccc1NC(=O)c1sc2ccccc2c1Cl` (configuration not stated), the inhibition is 54.6% (active).
`CCNC(=O)COc1cc(C)c(Br)c(C)c1`: the inhibition is 8.23%.
For the molecule `O=C(COC(=O)/C=C/c1ccc(OC(F)F)cc1)NC1CCCCC1`, the inhibition is -1.87%.
Regarding `O=C(NC1CCCCC1)C1CCC(CNS(=O)(=O)c2ccccc2)CC1` (configuration not stated), the inhibition is -8.43%.
Take `CCCc1cc(=O)[nH]c(SCC(=O)c2c(N)n(CC(C)C)c(=O)n(C)c2=O)n1`: the inhibition is -8.24%.
Turning to `CCCCN(C(=O)c1ccc(S(=O)(=O)N2CCOCC2)cc1)C1CCS(=O)(=O)C1` (configuration not stated), the inhibition is -3.57%.
Turning to `NC(N)=Nc1nc(-c2ccccc2)c2cc(Cl)ccc2n1`, the inhibition is 65.4% (active).
`N#C/C(=C\C1=C(N2CCOCC2)C(=C\c2ccccc2)/CC1)C(=O)Nc1ccccc1F`: the inhibition is 57.8% (active).
The result for `Cc1cc(C)nc(S/C=C/C(=O)c2ccccc2)n1` reads 12%; that for `COc1ccc(Cl)cc1NS(=O)(=O)c1cccc(C(=O)NC2CCC(O)CC2)c1` (configuration not stated), 3.45%; that for `COc1ccc(C(C)NC(=O)C2CCCC2)cc1` (configuration not stated), -4.14%.
`CC(C)(C)c1ccc(C(=O)NCCn2c(N)c(C#N)c3nc4ccccc4nc32)cc1`: the inhibition is -43.8%.
In the case of `CS(=O)(=O)N1CCN(C(=O)CSc2ccccc2)CC1`, the inhibition was -1.63%.
For `COc1ccc(C)cc1S(=O)(=O)Nc1cc2c3c(c1)CCC(=O)N3CCC2`, the inhibition was -2.17%.
The result for `COc1ccc(-c2noc(COc3ccc(Cl)c(C)c3)n2)cc1` reads -9.09%; that for `COc1ccc(-c2nc(CS(=O)(=O)CC(=O)NCc3cccc(Br)c3)c(C)o2)cc1`, -6.3%; that for `CCCNC(=O)CCc1c(C)nc2c(c(C)nn2-c2ccc(C)cc2)c1C`, 63.7% (active).
As to `CC(C)(C)NCCCOc1ccc(Cl)cc1C(C)(C)C`, the inhibition was 33.9%.
With `COc1ccc(NS(=O)(=O)c2ccc(N3CCN(CCO)CC3)c([N+](=O)[O-])c2)cc1`, the inhibition is -24.8%.
In the case of `COc1ccc(C2CC(c3ccccc3)=NN2C(=O)CSc2nccc(=O)[nH]2)cc1` (configuration not stated), the inhibition is -0.127%.
As for `CCc1cc(C(N)=O)c(NC(=O)c2ccc(OC)cc2)s1`, the inhibition is 15.5%.
On to `Cc1cccc(N(CC(=O)N=Nc2c(O)[nH]c3ccccc23)S(C)(=O)=O)c1C`, for which the inhibition was 16.1%.
`COc1cc(N)c(Cl)cc1C(=O)OCC(=O)c1ccc2c(c1)NC(=O)CO2`: the inhibition was -2.39%.
With `CCOc1ccc(NC(=O)CCC(=O)NNC(=O)NC2CCCCC2)cc1`, the inhibition is 8.19%.
As for `O=C(Nc1ccc(N2CCCCC2)cc1)c1cc(S(=O)(=O)N2CCOCC2)ccc1F`, the inhibition is 22.8%.
Consider `CC(=O)Nc1ccc(NC(=O)COc2ncnc3ccccc23)cc1`, for which the inhibition is -17.1%.
For `O=C(NCCCN1CCOCC1)c1ccc(N2CCCC2)c([N+](=O)[O-])c1`, the inhibition was 8.18%.
As for `CCOc1ccc(-n2c(SCC(=O)OC)nc3sc4c(c3c2=O)CCN(C)C4)cc1`, the inhibition is 5.98%.
The result for `Cc1ccc(-c2c[n+](CC(=O)Nc3ccccc3)c3n2CCC3)cc1` reads -0.923%; that for `CCOC(=O)N1CCN(S(=O)(=O)c2ccc(-n3cnnn3)cc2)CC1`, 0.644%.
On to `O=C(/C(=C/c1cccc(Cl)c1)c1nc2ccccc2[nH]1)c1ccccc1`, for which the inhibition was 68.4% (active).
For `Cc1cccc(C(=O)NCCCN(C)CCCNC(=O)c2cccc(C)c2)c1`, the inhibition is 66.4% (active).
Take `COc1ccc(CN2CCCC(CNC(=O)c3ccc(F)cc3)C2)cc1OC` (configuration not stated): the inhibition was 45.9%.
As to `CN(C)CCOCCOc1ccc(Cl)c2ccccc12`, the inhibition is 33.2%.
On to `S=C(NCCc1ccccc1)N1CCn2cccc2C1c1ccncc1` (configuration not stated), for which the inhibition is 23.4%.
For `O=C(NCCC1=CCCCC1)c1ccc(Cl)c([N+](=O)[O-])c1`, the inhibition was -28%.
The result for `COc1ccccc1NS(=O)(=O)c1ccc(C)c(C(=O)NCC(c2ccco2)N(C)C)c1` (configuration not stated) reads 4.14%; that for `COc1ccc2nc(N3CCN(C(=O)c4ccc([N+](=O)[O-])o4)CC3)sc2c1`, 60.2% (active).
As to `COc1ccc(C)cc1Nc1n[n+](-c2ccccc2)c(-c2cccc(Cl)c2Cl)s1`, the inhibition was 61.2% (active).
Turning to `CN(C)CCN(C(=O)C1=COCCO1)c1nc2ccc(Cl)cc2s1`, the inhibition is 41.8%.
`Brc1ccc(OCCn2ccnc2)cc1`: the inhibition was 68.5% (active).
With `C/C(=N\NC(=O)c1ccccc1F)c1ccccn1`, the inhibition was 23.5%.
As to `O=C(Nc1ccc(OC(F)(F)F)cc1)c1ccc2c(c1)no[n+]2[O-]`, the inhibition is 34.6%.
`C1CC1Cc1noc(CN2CCN(CC3CC3)CC2)n1`: the inhibition was 1.1%.
Turning to `Cc1cccc(Nc2nc(-c3ccccc3)cs2)n1`, the inhibition was 18.7%.
Regarding `C=CCOc1ccc(/C=C/C(=O)OCC(=O)NCC2CCCO2)cc1` (configuration not stated), the inhibition is -9.89%.
The result for `CC1(C)CC(N2CCN(C(c3ccccc3)c3ccccc3)CC2)=CC(=[N+]2CCCCC2)C1` reads 63.6% (active).
`O=C(Cn1cnc([N+](=O)[O-])n1)NCCc1ccccc1`: the inhibition was 76.4% (active).
Take `COc1ccc(N2CCN(C(=O)COC(=O)c3cccc(S(=O)(=O)Nc4ccccc4OC)c3)CC2)cc1`: the inhibition is 8.41%.
The result for `O=C(O)c1ccccc1NC(=O)c1ccccc1-c1ccccc1C(=O)O` reads -1.15%; that for `COC(=O)c1[nH]c2cccc(C)c2c1NC(=O)CN1CCCc2ccccc21`, 4.45%; that for `CCCOc1ccc(Cn2ccnc2)cc1[N+](=O)[O-]`, 30.6%.
For `CC(C)c1ccccc1OCC(O)CN(CC(O)COc1cccc2ccccc12)C(C)C` (configuration not stated), the inhibition is 57.2% (active).
In the case of `Cc1cccc2cc(CN(Cc3cccs3)C(=S)NCc3ccco3)c(=O)[nH]c12`, the inhibition was 18.3%.
The result for `Cc1c(C(=O)NC(=S)NCc2cccnc2)oc2ccccc12` reads 63.2% (active).
For the molecule `COc1ccc(C(=O)C2CCCN(Cc3ccc4nonc4c3)C2)c(C)c1` (configuration not stated), the inhibition was 20%.
On to `Cc1ncn(C23CC4CC(CC(O)(C4)C2)C3)n1`, for which the inhibition was 5.6%.
On to `CCc1ccc(C(=O)NNC(=O)C2CCN(c3ncnc4sc(C)c(C)c34)CC2)cc1`, for which the inhibition was 24%.
The result for `COc1cccc(NC(=O)c2nn(C34CC5CC(CC(C5)C3)C4)cc2[N+](=O)[O-])c1` reads 16.7%; that for `CCOC(=O)C1=C(C)Nc2sc(C(=O)c3ccc(Br)cc3)c(N)c2C1c1ccc(C(=O)OC)cc1` (configuration not stated), 76.1% (active); that for `N#CCc1c(C#N)c(N)nc(N2CCCC2)c1C#N`, 8.26%.
Regarding `Cc1cc(C)c2nc3nc(C)cc(C)c3c(N)c2c1`, the inhibition is 58.9% (active).
The result for `Cc1ccc(NC(=O)c2cnc(SCC(=O)NCC3CCCO3)n(C)c2=O)cc1` (configuration not stated) reads -7.14%; that for `FC(F)(F)c1ccc2c3n(nc2c1)CCN=C3c1ccc(Cl)cc1`, 1.67%.
Regarding `COc1ccc(OC)c(NC(=O)c2ccc3c(c2)C(=O)N(c2ccc(OC(C)=O)cc2)C3=O)c1`, the inhibition is -18%.
`CCC(CC)c1nnc(NC(=O)C2=COCCO2)s1`: the inhibition is -5.48%.
For `COc1ccccc1OCCNC(=O)c1cc([N+](=O)[O-])cc([N+](=O)[O-])c1`, the inhibition is 72.3% (active).
Regarding `Cc1cc(Nc2ccc(Br)cc2)nc2ccccc12`, the inhibition was 32.6%.
Consider `CCOC(=O)N1CCC(N2Cc3cccc(C(=O)Nc4c(C)cccc4CC)c3C2=O)CC1`, for which the inhibition was 22%.
For `O=C(/C=C/c1ccc(OCc2c(F)cccc2Cl)cc1)N1CCOCC1`, the inhibition is 16.6%.
`COc1cccc(C(=O)NCCS(=O)(=O)NCC2CCCO2)c1` (configuration not stated): the inhibition was -7.57%.
As for `Cc1cccc(C)c1OCC(O)CN1CCCCC1` (configuration not stated), the inhibition is -1.54%.
As for `Cc1ccccc1OCC(O)CN1CCN(c2ccccn2)CC1` (configuration not stated), the inhibition is 0.87%.
The result for `O=c1[nH]c(CN2CCOCC2)nc2cc(Cl)ccc12` reads -13.1%; that for `CN(c1ccccc1)S(=O)(=O)c1cccc(C(=O)NNC(=O)c2ccncc2)c1`, 5.43%.
Turning to `CN1CCN(/N=C/c2ccc(C#N)cc2)CC1`, the inhibition is 48.6%.
Take `CSc1nccc(NC(=O)c2ccc(C(C)(C)C)cc2)n1`: the inhibition was -6.33%.

These data come from PubChem BioAssay AID1885 (Broad Institute, 2009).
